Test results published in ChEMBL document CHEMBL1131106, “Synthesis and characterization of heteroarotinoids demonstrate structure specificity relationships” (J Med Chem, 1998).

Columns and labels:
[1] = target: T1, Retinoic acid receptor RXR-alpha (Homo sapiens, UniProt P19793); test: Transcriptional activation in CV-1 cells expressing RXR-alpha receptor;not active
T1 sequence (P19793 whole entry): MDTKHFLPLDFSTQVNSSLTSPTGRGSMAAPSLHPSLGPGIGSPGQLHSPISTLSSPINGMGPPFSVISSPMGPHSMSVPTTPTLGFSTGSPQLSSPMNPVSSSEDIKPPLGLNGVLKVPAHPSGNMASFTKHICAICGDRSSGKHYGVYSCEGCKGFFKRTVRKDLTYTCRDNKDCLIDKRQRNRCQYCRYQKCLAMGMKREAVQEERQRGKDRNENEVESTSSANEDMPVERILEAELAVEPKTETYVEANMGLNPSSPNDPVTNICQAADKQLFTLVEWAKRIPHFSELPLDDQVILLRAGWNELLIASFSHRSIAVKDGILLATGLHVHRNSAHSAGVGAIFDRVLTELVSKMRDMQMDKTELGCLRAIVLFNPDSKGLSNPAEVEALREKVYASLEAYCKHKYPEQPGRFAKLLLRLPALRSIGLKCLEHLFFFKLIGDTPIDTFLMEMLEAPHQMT

[2] = target: T2, Retinoic acid receptor alpha (Homo sapiens, UniProt P10276); test: Transcriptional activation in CV-1 cells expressing RAR-alpha receptor; format: cell-based
T2 sequence (P10276 whole entry): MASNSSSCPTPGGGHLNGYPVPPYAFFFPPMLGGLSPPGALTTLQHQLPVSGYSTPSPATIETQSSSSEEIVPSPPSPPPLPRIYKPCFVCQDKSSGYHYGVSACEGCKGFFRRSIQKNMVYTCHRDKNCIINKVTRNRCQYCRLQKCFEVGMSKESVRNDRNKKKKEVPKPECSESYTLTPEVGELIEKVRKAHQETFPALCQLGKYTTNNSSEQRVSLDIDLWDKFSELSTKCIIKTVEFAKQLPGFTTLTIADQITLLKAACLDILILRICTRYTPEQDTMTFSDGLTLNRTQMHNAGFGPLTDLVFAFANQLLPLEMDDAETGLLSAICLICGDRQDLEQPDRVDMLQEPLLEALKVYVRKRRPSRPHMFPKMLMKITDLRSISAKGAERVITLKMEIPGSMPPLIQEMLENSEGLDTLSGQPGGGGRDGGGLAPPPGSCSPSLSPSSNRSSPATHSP
Method in brief: (§1)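 CV-1 cells co-transfected by calcium phosphate with receptor expression plasmid, luciferase reporter MTV-TREp-LUC (two TRE-palindromic copies; RAR assays), β-galactosidase internal control plasmid and pGEM carrier. Incubated 40 h with or without various retinoid concentrations. Luciferase read in extracts, normalized to β-galactosidase. Triplicate. Activity normalized to 9-cis-retinoic acid; EC50 = concentration giving 50% maximal response.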

[3] = target: T3, Retinoic acid receptor gamma (Homo sapiens, UniProt P13631); test: Transcriptional activation in CV-1 cells expressing RAR-gamma receptor; format: cell-based
T3 sequence (P13631 whole entry): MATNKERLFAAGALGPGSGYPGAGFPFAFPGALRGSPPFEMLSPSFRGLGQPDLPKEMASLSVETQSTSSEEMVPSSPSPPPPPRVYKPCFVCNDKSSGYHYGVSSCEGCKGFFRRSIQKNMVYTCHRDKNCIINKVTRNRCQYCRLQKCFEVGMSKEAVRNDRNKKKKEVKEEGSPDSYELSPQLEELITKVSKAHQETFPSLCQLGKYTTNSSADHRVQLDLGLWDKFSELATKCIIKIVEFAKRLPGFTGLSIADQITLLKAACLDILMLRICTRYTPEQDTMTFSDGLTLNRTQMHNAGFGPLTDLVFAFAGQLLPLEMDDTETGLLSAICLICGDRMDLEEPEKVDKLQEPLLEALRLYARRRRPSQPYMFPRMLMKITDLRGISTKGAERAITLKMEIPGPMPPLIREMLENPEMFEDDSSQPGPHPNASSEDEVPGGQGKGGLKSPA
Method in brief: as §1

[4] = target: T4, Retinoic acid receptor beta (Homo sapiens, UniProt P10826); test: Transcriptional activation in CV-1 cells expressing RAR-beta receptor; format: cell-based
T4 sequence (P10826 whole entry): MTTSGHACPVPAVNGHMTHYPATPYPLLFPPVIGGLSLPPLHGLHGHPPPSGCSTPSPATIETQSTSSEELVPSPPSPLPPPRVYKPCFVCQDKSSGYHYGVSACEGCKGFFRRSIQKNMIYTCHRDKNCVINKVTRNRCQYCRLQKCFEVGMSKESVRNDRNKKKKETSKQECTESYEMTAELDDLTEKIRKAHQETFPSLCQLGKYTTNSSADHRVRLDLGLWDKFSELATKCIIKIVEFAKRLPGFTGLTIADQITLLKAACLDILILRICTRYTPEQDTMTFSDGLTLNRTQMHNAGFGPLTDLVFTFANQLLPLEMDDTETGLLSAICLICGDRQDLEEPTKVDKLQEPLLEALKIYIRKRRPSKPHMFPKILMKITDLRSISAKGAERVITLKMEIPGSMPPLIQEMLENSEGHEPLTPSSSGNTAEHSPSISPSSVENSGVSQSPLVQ
Method in brief: as §1

[5] = target: T1, Retinoic acid receptor RXR-alpha; test: Transcriptional activation in CV-1 cells expressing RXR-alpha receptor
[6] = target: T2, Retinoic acid receptor alpha; test: Transcriptional activation in CV-1 cells expressing RAR-alpha receptor; Not active; format: cell-based
Method in brief: as §1

SMILES	EC50 [1]	EC50 [2]	EC50 [3]	EC50 [4]	EC50 [5]	EC50 [6]
C/C(=C\c1ccc(C(=O)O)cc1)c1ccc2c(c1)C(C)(C)CO2	Not Active	2300 nM	460 nM	320 nM	–	–
CC(/C=C/C=C(\C)c1ccc2c(c1)C(C)(C)CO2)=C\C(=O)O	–	800 nM	230 nM	770 nM	2800 nM	–
COC(=O)c1ccc(/C=C(\C)c2ccc3c(c2)C(C)(C)CCO3)cc1	Not Active	1100 nM	330 nM	140 nM	–	–
COC(=O)c1ccc(/C=C(\C)c2ccc3c(c2)C(C)(C)CO3)cc1	Not Active	–	400 nM	430 nM	–	Not Active

These reach a lower EC50 [3]. Values come first.

EC50 [1]	EC50 [2]	EC50 [3]	EC50 [4]	EC50 [5]	EC50 [6]	SMILES
Not Active	420 nM	30 nM	18 nM	–	–	C/C(=C\c1ccc(C(=O)O)cc1)c1ccc2c(c1)C(C)(C)CS2
Not Active	620 nM	84 nM	110 nM	–	–	COC(=O)c1ccc(/C=C(\C)c2ccc3c(c2)C(C)(C)CCS3)cc1
Not Active	1100 nM	200 nM	190 nM	–	–	C/C(=C\c1ccc(C(=O)O)cc1)c1ccc2c(c1)C(C)(C)CCO2
–	1000 nM	8 nM	1200 nM	2600 nM	–	CC(/C=C/C=C(\C)c1ccc2c(c1)C(C)(C)CS2)=C\C(=O)O
–	1400 nM	12 nM	43 nM	2700 nM	–	CC(/C=C/C=C(\C)c1ccc2c(c1)C(C)(C)CCS2)=C\C(=O)O
–	740 nM	39 nM	72 nM	2800 nM	–	CC(/C=C/C=C(\C)c1ccc2c(c1)C(C)(C)CCO2)=C\C(=O)O
